Compounds with a hit are over-represented: about 1.9% of the library has one in this group of screens.
IDE act: activators of human insulin-degrading enzyme in cells. P14735. HEK cells, FAbeta-B cleavage, fluorescence polarization; 0% vehicle, 100% cell-free pure enzyme wells. activation, % at 5.96 µM. 0.073% of 340,000 active. AID 493087;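 active = activation above the mean of all tested compounds plus 3 SD, set per screening campaign, cut at about 17% in these data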
IDE inh: inhibitors of human insulin-degrading enzyme in cells. 0.41% of 320,000 active. HEK cells, FAbetaB cleavage, fluorescence polarization. inhibition, % at 5.59 µM. P14735;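 active = percent inhibition above the average of all tested compounds plus 3 SD, set per screening campaign, cut at about 16% in these data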;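 note: IDE supplied by intact live HEK cells; FP after avidin binding of uncleaved biotin substrate so inhibition keeps polarization high; 0% = DMSO wells and 100% = 60 µM reference IDE inhibitor Ii1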
proCasp3 act: activators of human procaspase-3; P42574; recombinant procaspase-3 D3A, Ac-DEVD-pNA absorbance 405 nm; activation, % at 8.5 µM; 0.11% of 330,000 active;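 active = activation above the mean of all tested compounds plus 3 SD, cut at about 21% in these data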;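 note: 0% = DMSO alone and 100% = DMSO wells spiked with extra 5 µM PC-3 D3A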
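assay system = Procaspase-3 D3A mutant | signal = absorbance at 405 nm, 0 and 120 min | times = 1 h preincubation plus 2 h reaction at 25 °C | repeats = single replicate | read-out = % activation between DMSO and enzyme-spiked controls | medium = Zinc-free HEPES saline buffer with Triton X-100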
PHOSPHO1 block: PHOSPHO1 (human) inhibition | Q8TCT1 | recombinant PHOSPHO1, absorbance phosphatase assay | inhibition, % at 13.3 µM | 1.1% of 290,000 active | AID 1565; in the data active = inhibition above about 60%
UBC13 inh: human UBC13 polyubiquitination inhibition; P61088; UBC13 polyubiquitin chain formation, TR-FRET; inhibition, % at 20 µM; 0.47% of 330,000 active; AID 485273; in the data active = inhibition above about 45%, passing the limit was not always enough
procasp7 counter: activates human procaspase-7, counter-screen for procaspase-3 activators | P55210 | recombinant procaspase-7, Ac-DEVD-pNA absorbance 405 nm; D23A/D198A/D206A triple mutant, cannot self-cleave; scale: DMSO 0, 5 µM enzyme 100 | activation, % at 8.5 µM | 0.093% of 330,000 active;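 active = percent activation above the screen-wide mean plus 3 SD, cut at about 25% in these data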
Target sequence (P55210 whole entry D23A/D198A/D206A): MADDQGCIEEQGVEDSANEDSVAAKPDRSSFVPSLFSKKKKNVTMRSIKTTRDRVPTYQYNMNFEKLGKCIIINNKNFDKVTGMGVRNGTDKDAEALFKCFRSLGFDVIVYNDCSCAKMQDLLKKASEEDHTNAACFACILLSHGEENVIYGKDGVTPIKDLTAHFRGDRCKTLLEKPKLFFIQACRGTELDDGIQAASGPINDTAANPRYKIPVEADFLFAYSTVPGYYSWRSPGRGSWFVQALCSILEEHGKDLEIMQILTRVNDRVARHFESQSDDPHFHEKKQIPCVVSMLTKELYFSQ
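Assay system – Uncleavable procaspase-7 mutant enzyme · Quantity – 2 µM procaspase-7 mutant as dispensed · Times – 1 h preincubation, 2 h reaction · Dosing – single nominal 8.5 µM compound dose, 0.8% DMSO final · Buffer or medium – Zinc-free 50 mM HEPES buffer, pH 7.4, with NaCl and Triton X-100 · Detection – Epi-absorbance of released pNA at 405 nm, two timepoints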
The depositor's hits bear a star; nt = no result shown.

SMILES	IDE act	IDE inh	proCasp3 act	PHOSPHO1 block	UBC13 inh	procasp7 counter
C#CCOCCOCCOCCNc1nc(N2CCN(C(=O)[C@H](CCCCN)n3cc([C@@H](N)[C@H](C)CC)nn3)CC2)nc(N2CCN(C(=O)[C@H](CCC(=O)O)n3cc([C@@H](N)CCSC)nn3)CC2)n1	4	-1	4	nt	16	11
O=C1CN(C(=O)CSc2nnc(-c3ccccc3)n2Cc2ccc3c(c2)OCO3)c2ccccc2N1	5	-3	-6	69*	1	-2
Cc1oc(-c2ccccc2Cl)cc1-c1nn2c(-c3ccco3)nnc2s1	nt	nt	nt	72*	nt	nt
COc1ccc(NS(=O)(=O)c2cc(-c3nnnn3C)ccc2OC)cc1	1	2	-5	66*	6	-3
Cc1ccc(-c2cnc(SCC(=O)N3CCCc4ccccc43)n2C)cc1	5	-2	-16	77*	-21	-4
CNC[C@H](Cc1cccc2ccccc12)NC[C@H](CCSC)NCC1CCC(C(C)(C)C)CC1 (stereo partly specified)	nt	2	-2	nt	86*	-3
Cc1snc(SCC(=O)c2ccc(Cl)cc2)c1C#N	1	-1	-18	84*	1	-33
COc1ccc(-c2noc(CCC(=O)NC3CCN(Cc4ccccc4)CC3)n2)cc1	-3	-4	-6	13	9	9
COc1ccc(Br)c(C(=O)NCC2CCCCC2)c1	1	5	5	28	3	4
Cc1cc(C(=O)NC(C)C2CCCO2)no1 (stereo unspecified)	-1	-1	-2	60*	-5	-4
COc1cccc(OCc2nnc(SCC(=O)NCc3ccco3)n2CCc2ccccc2)c1	2	1	-7	62*	5	2
CCOC(=O)C1CSc2[nH]c(=O)sc2C1c1ccccc1 (stereo unspecified)	2	-2	-11	93*	1	-7
CC(C)C[C@H](NC(=O)c1nc[nH]c1C(=O)NCCCCCN)C(=O)OCc1ccccc1	-5	1	6	nt	18	4
O=C(CNC(=O)c1ccc(Br)o1)NCc1ccc(Cl)cc1	4	4	7	33	5	3
O=C(c1c(F)cccc1F)N1CCCC(c2nc(-c3ccc(F)cc3)no2)C1 (stereo unspecified)	2	2	-2	62*	1	1
CCN(CC)CCNC(=O)c1ccc(NC(=O)c2cn(-c3ccccc3)nc2-c2cccs2)cc1	-1	3	-6	28	103*	-5
CN(C)c1ccc(/C=N/NC(=S)NCc2ccccc2)cc1	1	7	90*	15	9	32*
Cc1c(Cl)ccc2sc(NC(=O)c3ccco3)nc12	11	2	-4	23	1	1
C#CCOCCOCCOCCNc1nc(N2CCN(C(=O)CCCCCCCCCCNC(=O)[C@H](CO)n3cc(CCCSC)nn3)CC2)nc(N2CCN(C(=O)CCCCCCCCCCNC(=O)[C@H](CCCCN)n3cc(C[C@@H](C)CC)nn3)CC2)n1	nt	-2	8	nt	118*	-7
CSc1nc(N(CCO)CCO)c2sc3nc(-c4ccco4)c4c(c3c2n1)CCC4	-2	nt	nt	79*	nt	nt
CC(C)C(C(=O)NC1CCCC1)N(CC1CCCO1)C(=O)CNS(=O)(=O)c1ccccc1 (stereo unspecified)	6	4	9	26	4	0
COc1cccc(-c2nnc(SCC(=O)NCc3ccc4c(c3)OCO4)n2Cc2ccco2)c1	-12	9	-6	76*	-12	-12
COc1ccc(C2C(C(C)=O)=C(C)N=c3s/c(=C\c4ccco4)c(=O)n32)c(OC)c1 (stereo unspecified)	-3	5	-17	94*	-58	-20
Cc1cccc(C)c1NS(=O)(=O)c1ccc(-c2cnc(C3CC3)o2)cc1	6	5	3	26	5	-6
O=C(NNC(=O)c1cc(Cl)nc2ccccc12)c1ccccc1F	1	0	0	nt	-7	2
Cc1c(C(C)(C)C)c(C=S)n2ccccc12	2	-3	5	93*	0	0
Cn1c(C(=O)NCc2cccs2)cc2c(=O)n(C)c3ccccc3c21	6	2	6	-5	20	3
CCN(CC)S(=O)(=O)c1ccc2c(c1)N(CC(=O)NCc1ccccn1)C(=O)CO2	-1	-2	-2	17	10	3
Cc1c(CCOC(=O)C23CC4CC(CC(C)(C4)C2)C3)sc[n+]1Cc1ccccc1	3	2	0	-14	27	10
CCOC(=O)C(C)N1C(=O)S/C(=C\c2ccc(-c3ccccc3C(=O)O)o2)C1=O (stereo unspecified)	4	-1	0	42	0	-4

Bioassay records deposited in PubChem by several laboratories.
